From publication PMC5928873 (Theranostics, 2018)
Where two headings read alike, the source gives them in different places.

Key:
[1] = tested on: HT-29 colon cancer xenografts; experiment: Tumor growth assay, HT-29 xenograft; type: in vivo, BALB/c nude mice; details: dosing from day 7, sacrificed day 28, n = 6
In short: (§1)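 Female BALB/c nude mice, 4–5 weeks old and housed SPF, were implanted s.c. in the right flank with BGC-823 or HT-29 cells. At 100 mm3 tumours, mice were randomised into 7 groups. Arms were PBS, reference agents (80 mg/kg/7d; 5 mg/kg/7d) and test peptides at 5 mg/kg daily or every 4 days. Body weight and tumour volume were tracked; tumours were weighed at sacrifice; n = 6, mean ± SD.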

[2] = tested on: BGC-823 gastric cancer xenografts; experiment: Tumor growth assay, BGC-823 xenograft; type: in vivo, BALB/c nude mice; details: dosing from day 7, sacrificed day 28, n = 6
In short: as §1

[3] = in mice; cited from earlier work
[4] = in rats; cited from earlier work
[5] = in humans; cited from earlier work
[6] = in rabbits, estimated; cited from earlier work
[7] = tested on: zebrafish embryo subintestinal vessels (SIVs); experiment: Zebrafish angiogenesis model; type: in vivo; details: yolk sac microinjection at 2 dpf, read at 3 dpf, 10 zebrafish per group analysed
In short: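 Transgenic zebrafish received test peptide by yolk-sac microinjection at 2 dpf, 30 embryos per group, with a positive control included. After a further 24 h, 10 embryos per group were randomly chosen. Fluorescent subintestinal vessels were imaged and SIV area was quantified by image analysis (mean ± SD, three to four independent experiments).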

## O=P1(N(CCCl)CCCl)NCCCO1 (stereo not drawn) [CTX, Cyclophosphamide]
[1]; 80 mg/kg/7d, positive group
  inhibition rate on HT-29 xenograft: 78.02%
[2]; 80 mg/kg/7d, positive group
  inhibition rate on BGC-823 xenografts: 65.9%

## Albumin
[3]
  half-life: 24 h
[4]
  half-life: 45.6 h
[5]
  half-life: 456 h
[6]
  half-life: 133 h

## Avastin: recombinant humanized monoclonal IgG1 antibody against VEGF-A
[1]; 5 mg/kg/7d
  inhibition rate on HT-29 xenograft: 77.91%
[7]
  angiogenesis of SIV plexus in zebrafish embryos (SIV area): inhibited the angiogenesis of SIV plexus
[2]; 5 mg/kg/7d
  inhibition rate on BGC-823 xenografts: 79.54%
